Results gathered from unrelated publications.
Each line is one published result; the experiments were not run side by side.
MMP7: Matrilysin (MMP7, Homo sapiens, UniProt P09237)
ADORA1: Adenosine receptor A1 (ADORA1, Homo sapiens, UniProt P30542)
USP5: Ubiquitin carboxyl-terminal hydrolase 5 (USP5, Homo sapiens, UniProt P45974)

SMILES | target | effect on | mode | technique | concentration | inhibition
CN(CCN1CCC(OC(=O)Nc2ccccc2-c2ccccc2)CC1)C(=O)c1ccc(CN2CCC(C(N)=O)CC2)cc1 | Neuromedin-K receptor (TACR3, Homo sapiens, UniProt P29371) | ligand displacement |  | radioligand | 1 µM | 1%
CNC(=O)[C@H](Cc1ccccc1)NC(=O)[C@H](CC(C)C)[C@H](CSc1cccs1)C(=O)NO | MMP7 | enzyme activity | inhibitor |  | 10 nM | 94%
COc1cc(Nc2ncc(F)c(Nc3ccc4c(n3)NC(=O)C(C)(C)O4)n2)cc(OC)c1OC | Mitogen-activated protein kinase kinase kinase kinase 3 (MAP4K3, Homo sapiens, UniProt Q8IVH8) | binding |  | competition with immobilised ligand | 10 µM | 52%
O[C@H]1[C@H](n2cnc3c(NC(C4CCCC4)C4CCCC4)nc(Cl)nc32)[C@H]2C[C@@]2(CSc2ccccc2F)[C@H]1O | ADORA1 | ligand displacement |  | radioligand | 10 µM | -6%
C#Cc1n[nH]c2c(-c3cn([C@@H](C)c4ccccc4)c(=O)[nH]c3=O)cc(F)cc12 | Tyrosine-protein kinase receptor UFO (AXL, Homo sapiens, UniProt P30530) | enzyme activity | inhibitor |  | 0.1 µM | 41.4%
N=C(N)c1ccc2cc(OC(=O)c3ccc(N=C(N)N)cc3)ccc2c1 | USP5 | enzyme activity | inhibitor |  | 10 µM | 0%
O[C@H]1[C@H](n2cnc3c(NC(C4CCCCC4)C4CCCCC4)nc(Cl)nc32)[C@H]2C[C@@]2(CCl)[C@H]1O | ADORA1 | ligand displacement |  | radioligand | 10 µM | 63%
c1ccc(C(NCCNC(c2ccccc2)c2ccccc2)c2ccccc2)cc1 | MMP7 | enzyme activity | inhibitor |  | 10 µM | -5%
CCOC(=O)c1ccc(OC(=O)CCCCCNC(=N)N)cc1 | USP5 | enzyme activity | inhibitor |  | 10 µM | 1%
CCOC(=O)[C@@]12C[C@@H]1[C@@H](n1cnc3c(NC(C4CCCC4)C4CCCC4)nc(Cl)nc31)[C@H](O)[C@@H]2O | ADORA1 | ligand displacement |  | radioligand | 10 µM | 55%
C[C@H](C(=O)N[C@H]1COc2ccccc2[C@@H]1S(C)(=O)=O)c1ccc(F)cc1 | MMP7 | enzyme activity | inhibitor |  | 10 µM | -6%
CN(C)C(=O)COC(=O)Cc1ccc(OC(=O)c2ccc(NC(=N)N)cc2)cc1 | Deubiquitinase OTUD6B (OTUD6B, Homo sapiens, UniProt Q8N6M0) | enzyme activity | inhibitor |  | 10 µM | 1%
Cn1cc(-c2cccc(N3CCc4c(sc5c4CC(C)(C)C5)C3=O)c2CO)cc(Nc2ccncn2)c1=O | Inhibitor of nuclear factor kappa-B kinase subunit alpha (CHUK, Homo sapiens, UniProt O15111) | enzyme activity | inhibitor |  | 1 µM | -5%
C#Cc1n[nH]c2c(-c3cn(C(C)c4ccccn4)c(=O)[nH]c3=O)cc(F)cc12 (stereo not drawn) | Dual specificity protein kinase CLK1 (CLK1, Homo sapiens, UniProt P49759) | enzyme activity | inhibitor |  | 1 µM | 3.7%
CCCCSC[C@@]12C[C@@H]1[C@@H](n1cnc3c(NC(C4CCCC4)C4CCCC4)nc(Cl)nc31)[C@H](O)[C@@H]2O | ADORA1 | ligand displacement |  | radioligand | 10 µM | -1%
